pIC50: −log10 of the molar value.
Assays:
[1] = target: T1, apo-human transferrin (apo-hTf) (Homo sapiens, UniProt P02787); test: Fluorescence resonance energy transfer; type: binding; settings: for Förster critical energy transfer distance R0 / binding distance r (donor-acceptor): k^2=2/3, n=1.336, ØD=0.118; for efficiency of energy transfer E: room temperature, 1.0×10^−5 mol L^−1 each
Summary of the method: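 Emission spectrum of 1.0×10−5 mol L−1 apo-hTf and absorption spectrum of 1.0×10−5 mol L−1 test compound were recorded in 20 mM Tris-HCl pH 7.4 at room temperature, 260–450 nm, and their spectral overlap determined. E was calculated from apo-hTf fluorescence without and with equimolar test compound. R0 and donor–acceptor distance r came from Förster equations.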

[2] = target: T1, apo-human transferrin (apo-hTf); test: UV-Vis absorbance titration of apo-hTf; type: binding; settings: for Ka at 280 nm: absorbance at 280 nm; for Association constants, Ka, 280 nm: absorbance of apo-hTf at 280 nm, pH 7.4
[3] = target: T1, apo-human transferrin (apo-hTf); test: Thermodynamic parameters of apo-hTf complex formation; type: binding; settings: for ∆H° / ∆S°: pH 7.4, from Ksv at 296-317 K
Summary of the method: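 Ksv values were obtained from apo-hTf fluorescence quenching at pH 7.4 at 296, 303, 310 and 317 K. ΔH°, ΔS° and ΔG° were derived from linear regression of ln(Ksv) vs 1/T (Van't Hoff equation).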

[4] = test system: human colorectal adenocarcinoma cell line, HT-29; test: MTT cell viability assay on HT-29, 72 h exposure; type: cell-based; settings: read-out: IC50 (±SD), HT-29, HT-29, 72 h of exposure
Summary of the method: (§1)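 HT-29 was grown in McCoy's 5A with 10% FBS. MCF-7 was grown in MEM with 10% FBS and 0.01 mg/mL insulin. Both were kept at 37°C, 5% CO2, trypsinized at 70–80% confluency and seeded at 1.5×10^4 cells/well for 24 h. Cells were then exposed for 72 h to test compound in 5% DMSO/95% medium, with DMSO-medium controls. MTT was added as a 2.67 mg/mL solution for 2 h. Formazan was dissolved in 10% Triton X-100/isopropanol and read at A570 minus A620. IC50 came from a sigmoidal fit of viability vs log concentration, eight replicas, triplicate, ±SD.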

[5] = target: T1, apo-human transferrin (apo-hTf); test: Fluorescence quenching of apo-hTf; type: binding; settings: for biomolecular quenching rate constant kq: kq=Ksv/τ0; for Stern-Volmer quenching constant Ksv / number of binding sites n: pH 7.4; for quenching association constant Ka: pH 7.4, modified Stern-Volmer
Summary of the method: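 Intrinsic fluorescence of apo-hTf in Tris-HCl pH 7.4 was titrated with test compound (Tris-HCl/2% DMSO). Conditions: excitation 280 nm, emission 290–500 nm, slits 10/5 nm, 1.0 cm quartz cell, at 296, 303, 310 and 317 K, triplicate titrations. Intensities were corrected for inner filter effect using absorbances at excitation and emission wavelengths. Ksv came from Stern-Volmer plots of F0/F vs [Q]; kq = Ksv/τ0 (τ0 ~1.0×10−8); Ka and n came from the modified Stern-Volmer equation.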

[6] = test system: human breast adenocarcinoma cell line, MCF-7; test: MTT cell viability assay on MCF-7, 72 h exposure; type: cell-based; settings: for IC50 (±SD), MCF-7: MCF-7, 72 h of exposure
Summary of the method: as §1

[7] = target: T1, apo-human transferrin (apo-hTf); test: Far-UV circular dichroism titration of apo-hTf, secondary structure content
Summary of the method: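 Apo-hTf (4.0×10−7 mol L−1) in 2 mM Tris-HCl pH 7.4 was titrated with a 1.0×10−3 mol L−1 stock of test compound in Tris-HCl/2% DMSO, to final 0–2.4×10−6 mol L−1. Far-UV CD was recorded from 190–250 nm under nitrogen in a 1.0 cm cell: six scans at 100 nm/min. Baseline was buffer ± DMSO at room temperature. α-Helix was derived from MRE at 208 nm; β-sheet and random coil by the CD-RRG method.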

T1 sequence (P02787 20-698): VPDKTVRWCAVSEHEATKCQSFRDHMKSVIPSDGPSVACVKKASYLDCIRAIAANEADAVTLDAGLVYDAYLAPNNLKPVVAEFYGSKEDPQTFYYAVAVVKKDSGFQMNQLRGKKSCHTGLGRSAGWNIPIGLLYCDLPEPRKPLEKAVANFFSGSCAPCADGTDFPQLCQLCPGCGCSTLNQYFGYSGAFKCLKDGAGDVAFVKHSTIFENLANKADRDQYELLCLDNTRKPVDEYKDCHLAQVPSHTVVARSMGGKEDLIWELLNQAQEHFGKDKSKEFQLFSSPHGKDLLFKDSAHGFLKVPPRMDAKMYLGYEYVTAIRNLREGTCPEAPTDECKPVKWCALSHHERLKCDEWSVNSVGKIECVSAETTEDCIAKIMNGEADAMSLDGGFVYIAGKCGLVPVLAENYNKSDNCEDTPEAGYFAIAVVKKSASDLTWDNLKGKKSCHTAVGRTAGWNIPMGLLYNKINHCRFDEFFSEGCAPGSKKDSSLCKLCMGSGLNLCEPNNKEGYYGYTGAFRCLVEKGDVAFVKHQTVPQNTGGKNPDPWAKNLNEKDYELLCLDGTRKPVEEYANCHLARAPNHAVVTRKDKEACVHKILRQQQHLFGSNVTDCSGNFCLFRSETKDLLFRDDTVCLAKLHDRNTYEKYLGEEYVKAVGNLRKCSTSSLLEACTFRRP

## [Cl][Zr+2][Cl].c1cc[cH-]c1.c1cc[cH-]c1 [Cp2ZrCl2]
[1]
  Förster critical energy transfer distance R0: 7.3 nm
  binding distance r (donor-acceptor): 10.03 nm
  efficiency of energy transfer E: 0.129
[2]
  Ka at 280 nm: 2220 M⁻¹
  Association constants, Ka, 280 nm: 2.22 10^3 M^−1
[3]; 296 K
  ∆G°: -4.57 kcal/mol
[3]; 303 K
  ∆G°: -4.584 kcal/mol
[3]; 310 K
  ∆G°: -4.598 kcal/mol
[3]; 317 K
  ∆G°: -4.613 kcal/mol
[3]
  ∆H°: -3.975 kcal/mol
  ∆S°: 8.41 J/mol K
[4]
  pIC50: 3.11
[5]; 296 K
  biomolecular quenching rate constant kq: 2.39e+11 M⁻¹ s⁻¹
  Stern-Volmer quenching constant Ksv: 2390 M⁻¹
  number of binding sites n: 1.07
  quenching association constant Ka: 4400 M⁻¹
[5]; 303 K
  biomolecular quenching rate constant kq: 1.97e+11 M⁻¹ s⁻¹
  Stern-Volmer quenching constant Ksv: 1970 M⁻¹
  number of binding sites n: 1.03
  quenching association constant Ka: 2600 M⁻¹
[5]; 310 K
  biomolecular quenching rate constant kq: 1.79e+11 M⁻¹ s⁻¹
  Stern-Volmer quenching constant Ksv: 1790 M⁻¹
  number of binding sites n: 1.01
  quenching association constant Ka: 2000 M⁻¹
[5]; 317 K
  biomolecular quenching rate constant kq: 1.5e+11 M⁻¹ s⁻¹
  Stern-Volmer quenching constant Ksv: 1500 M⁻¹
  number of binding sites n: 1
  quenching association constant Ka: 1600 M⁻¹
[6]
  IC50 (±SD), MCF-7: proliferative activity
[6]; listed as Cp^2ZrCl^2
  IC50 (±SD), MCF-7: Proliferative
[7]; compound concentration 0.4 (M)
  other secondary structure content of apo-hTf: 18.9%
  random coil content of apo-hTf: 33.8%
  α-helix content of apo-hTf: 29.2%
  β-sheet content of apo-hTf: 18.1%
[7]; compound concentration 0.8 (M)
  other secondary structure content of apo-hTf: 18.8%
  random coil content of apo-hTf: 33.9%
  α-helix content of apo-hTf: 29.1%
  β-sheet content of apo-hTf: 18.2%
[7]; compound concentration 1.2 (M)
  other secondary structure content of apo-hTf: 18.8%
  random coil content of apo-hTf: 33.9%
  α-helix content of apo-hTf: 29%
  β-sheet content of apo-hTf: 18.3%
[7]; compound concentration 1.6 (M)
  other secondary structure content of apo-hTf: 18.9%
  random coil content of apo-hTf: 33.9%
  α-helix content of apo-hTf: 28.8%
  β-sheet content of apo-hTf: 18.4%
[7]; compound concentration 2 (M)
  other secondary structure content of apo-hTf: 18.9%
  random coil content of apo-hTf: 34%
  α-helix content of apo-hTf: 28.6%
  β-sheet content of apo-hTf: 18.5%
[7]; compound concentration 2.4 (M)
  other secondary structure content of apo-hTf: 18.9%
  random coil content of apo-hTf: 34.1%
  α-helix content of apo-hTf: 28.4%
  β-sheet content of apo-hTf: 18.6%

## C1CCCC1.C1CCCC1.[Cl][Nb][Cl] [Cp2NbCl2]
[1]
  Förster critical energy transfer distance R0: 2.56 nm
  binding distance r (donor-acceptor): 3.04 nm
  efficiency of energy transfer E: 0.26
[2]
  Ka at 280 nm: 3000 M⁻¹
  Association constants, Ka, 280 nm: 3 10^3 M^−1
[3]; 296 K
  ∆G°: -5.963 kcal/mol
[3]; 303 K
  ∆G°: -6.164 kcal/mol
[3]; 310 K
  ∆G°: -6.362 kcal/mol
[3]; 317 K
  ∆G°: -6.561 kcal/mol
[3]
  ∆H°: 2.431 kcal/mol
  ∆S°: 118.65 J/mol K
[4]
  pIC50: 3.58
[5]; 296 K
  biomolecular quenching rate constant kq: 2.523e+12 M⁻¹ s⁻¹
  Stern-Volmer quenching constant Ksv: 25230 M⁻¹
  number of binding sites n: 1.26
  quenching association constant Ka: 325300 M⁻¹
[5]; 303 K
  biomolecular quenching rate constant kq: 2.804e+12 M⁻¹ s⁻¹
  Stern-Volmer quenching constant Ksv: 28040 M⁻¹
  number of binding sites n: 1.27
  quenching association constant Ka: 408100 M⁻¹
[5]; 310 K
  biomolecular quenching rate constant kq: 3.056e+12 M⁻¹ s⁻¹
  Stern-Volmer quenching constant Ksv: 30560 M⁻¹
  number of binding sites n: 1.28
  quenching association constant Ka: 485500 M⁻¹
[5]; 317 K
  biomolecular quenching rate constant kq: 3.323e+12 M⁻¹ s⁻¹
  Stern-Volmer quenching constant Ksv: 33230 M⁻¹
  number of binding sites n: 1.29
  quenching association constant Ka: 562300 M⁻¹
[6]; read-out: IC50 (±SD), MCF-7, MCF-7, 72 h of exposure
  pIC50: 2.89
[7]; compound concentration 0.4 (M)
  other secondary structure content of apo-hTf: 19.5%
  random coil content of apo-hTf: 33.8%
  α-helix content of apo-hTf: 29%
  β-sheet content of apo-hTf: 17.7%
[7]; compound concentration 0.8 (M)
  other secondary structure content of apo-hTf: 19.4%
  random coil content of apo-hTf: 34%
  α-helix content of apo-hTf: 28.7%
  β-sheet content of apo-hTf: 17.9%
[7]; compound concentration 1.2 (M)
  other secondary structure content of apo-hTf: 19.7%
  random coil content of apo-hTf: 34.2%
  α-helix content of apo-hTf: 27.6%
  β-sheet content of apo-hTf: 18.5%
[7]; compound concentration 1.6 (M)
  other secondary structure content of apo-hTf: 19.8%
  random coil content of apo-hTf: 34.4%
  α-helix content of apo-hTf: 26.9%
  β-sheet content of apo-hTf: 18.9%
[7]; compound concentration 2 (M)
  other secondary structure content of apo-hTf: 20.2%
  random coil content of apo-hTf: 34.6%
  α-helix content of apo-hTf: 26.2%
  β-sheet content of apo-hTf: 19%
[7]; compound concentration 2.4 (M)
  other secondary structure content of apo-hTf: 20.4%
  random coil content of apo-hTf: 34.8%
  α-helix content of apo-hTf: 25.4%
  β-sheet content of apo-hTf: 19.4%
